CAL PDZ FP-1 = blocks peptide binding to the human CAL PDZ domain; Q9HD26; purified CAL PDZ, TMR-peptide fluorescence polarization, 1 h; inhibition, % at 24.9 µM; actives 0.92% (n = 300,000); AID 602252;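 active means mean inhibition of at least 30% with at least half of replicates also reaching 30%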;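 further: 0% = DMSO neutral control and 100% = excess unlabeled competitor peptide PRC23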
SR-BI uptake up = activators of SR-BI mediated HDL lipid uptake; actives 0.096% (n = 320,000); CHO ldlA[mSR-BI] cells, DiI-HDL uptake fluorescence, 3 h; 100 = double the neutral-control signal; activation, % at 12.5 µM;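 active means mean replicate activation of at least 60% and every replicate at or above 60%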;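 further: 0% = median plate neutral-control signal and 100% = twice that signal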
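material = CHO ldlA[mSR-BI] cells | medium = Ham's F12 with 0.5% BSA, HEPES 25 mM, pH 7.4 | reagent = fluorescent DiI-HDL, 10 µg/mL final | compound dosing = single-point compound dose | incubation = 3 h, 37 °C | measured by = bottom-read fluorescence, 550/595 nm | measure = HDL uptake via cellular fluorescence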
CAL PDZ FP-2 = human CAL PDZ-peptide interaction inhibition; purified CAL PDZ, TMR-peptide fluorescence polarization, 1 h; actives 0.02% (n = 330,000); Q9HD26; inhibition, % at 20 µM;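 active means highest replicate inhibition of at least 40%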;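 further: plate controls were DMSO neutral control wells for no effect and unlabeled competitor peptide control wells for full effect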
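System: tagged CAL PDZ domain. Schedule: 1 h room-temperature incubation prior to read. Signal: fluorescence polarization (mP). Measure: percent inhibition from loss of millipolarization.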
dFosB act = mouse delta FosB homodimer activation; AID 493131; actives 0.99% (n = 340,000); activation, % at 25 µM; purified delta FosB, TAMRA-CDK5 oligo fluorescence polarization; percent of positive-control signal above neutral wells; P13346;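 active means mean activation above about 17%, with every replicate also reaching it, limit read from the data, passing the limit was not always enough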
Target sequence (P13346 whole entry, looked up): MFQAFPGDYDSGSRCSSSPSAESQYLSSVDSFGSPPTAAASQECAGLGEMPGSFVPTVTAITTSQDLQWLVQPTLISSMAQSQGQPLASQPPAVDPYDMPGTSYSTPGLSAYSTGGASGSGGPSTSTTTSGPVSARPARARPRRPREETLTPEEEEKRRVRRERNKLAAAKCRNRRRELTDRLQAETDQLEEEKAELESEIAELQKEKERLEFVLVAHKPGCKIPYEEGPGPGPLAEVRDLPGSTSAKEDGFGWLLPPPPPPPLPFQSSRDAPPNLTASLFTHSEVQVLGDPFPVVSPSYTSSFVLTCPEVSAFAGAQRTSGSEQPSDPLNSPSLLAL
SR-BI DiI inh = inhibitors of mouse SR-BI mediated HDL lipid uptake. Q61009. ldlA[mSR-BI] CHO cells, DiI-HDL uptake fluorescence, 3 h. inhibition, % at 12.5 µM. actives 0.96% (n = 320,000). AID 488896;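 active means mean replicate inhibition of at least 70% and a set share of replicates each scoring 70 or more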;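 further: 0% = median of neutral control wells and 100% = median of positive control wells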
* = called active by the depositor; nt = no result given. Compounds with a hit are over-represented: about 2.8% of the library has one in this group of screens.

SMILES	CAL PDZ FP-1	SR-BI uptake up	CAL PDZ FP-2	dFosB act	SR-BI DiI inh
COc1ccc(-c2ccnc3nc(-n4cccc4)nn23)cc1	-9	-12	-2	9	12
CC(C)C(=O)Nc1nnc(S(=O)(=O)N(C)c2ccc(Cl)cc2)s1	45*	15	nt	-2	-15
Cc1nc(C)c(C(=O)O)c(-c2cccs2)c1C(=O)O	nt	29	0	-7	-29
COc1ccc(CNC(=O)C2CCN(c3cc(C(=O)Nc4cccc(OC)c4)ccn3)CC2)cc1	-4	-69	-3	-3	69
CCCCCCCCCCCCCCCC[n+]1ccc(/C=N/O)cc1	2	0	-1	38*	0
CCc1noc(C)c1C(=O)NNC(=O)c1ccccc1F	2	18	-2	0	-18
COc1cc(C(=O)NCCC(C)C)c([N+](=O)[O-])cc1OC	-1	-82	-1	1	82*
CCOC(=O)c1sc(NC(=O)C2CC(=O)N(c3ccc(OC)cc3)C2)nc1C (stereo not drawn)	-8	nt	-4	-10	nt
CC(C)(C)C(=O)N1CCN(CCN2C(=O)c3cccc4cccc(c34)C2=O)CC1	-2	17	0	0	-17
O=C(CSc1ccccc1)N/N=C/c1ccccc1O	-1	-16	-1	1	16
C[C@@]12C(=O)N(c3ccc(Br)cc3)C(=O)N1[C@@H]1c3ccccc3OC[C@@H]1[C@H]2c1ccccc1	-2	-18	0	-3	18
C=CCOc1ccc2ccccc2c1/C=N/O	-5	15	-2	-4	-15
O=C(O)CCCCCN1C(=O)CCC1=O	45*	22	nt	-6	-22
C/C(=C\C(=O)c1ccc(Br)cc1)NNC(=O)c1ccccc1	-3	-86	-1	-5	86*
Cc1[nH]c(C(=O)N/N=C/c2ccc(N(C)C)cc2)c(C)c1C(=O)N/N=C/c1ccc(N(C)C)cc1	-3	-87	5	-13	87*
COc1ccc(CCNC(=O)CNC(=O)c2nn(-c3ccc(OC)c(OC)c3)c(=O)c3ccccc23)cc1OC	1	nt	-2	-1	nt
Cc1nn(CC(=O)Nc2cccc(Cl)c2)c(=O)c2cc(-c3ccccc3)nn12	18	15	-2	7	-15
O=C(c1cc(S(=O)(=O)N2CCOCC2)c(Cl)cc1Cl)N1CCN(S(=O)(=O)c2cccc(F)c2)CC1	0	-11	1	-11	11
Cc1ccc(NC(=O)c2cc3cccc([N+](=O)[O-])c3[nH]2)cc1	67*	-79	-1	11	79*
NNC(=O)c1oc2nc(-c3ccc(Cl)cc3)cc(-c3ccccc3)c2c1N	6	-106	0	-16	106*
COc1cccc(C2(O)CCN(C(=O)C(C)C)CC2)c1	60*	24	-1	-1	-24
Cc1ccsc1C(=O)NNC(=O)c1cccc(S(=O)(=O)N2CCCC2)c1	83*	-4	0	3	4
O=C(c1cccc(S(=O)(=O)NCc2ccccc2)c1)N1CCCC1	85*	2	-1	0	-2
COC(=O)/C(=C\Nc1ccc(Cl)cc1Cl)NC(=O)c1ccc(OC)cc1	1	-83	0	-8	83*
Cc1nnc(SCC(=O)NCC2CCCO2)n1Cc1ccccc1 (stereo not drawn)	-3	0	-1	-5	0
CCN(CC)S(=O)(=O)c1ccc(N2CC(C(=O)NCCC3=CCCCC3)CC2=O)cc1 (stereo not drawn)	45*	1	-2	-6	-1
COc1cc(/C=N\NC(=O)c2ccc(C)nc2)ccc1OC(=O)c1ccco1	3	-12	-4	-14	12
COc1ccc(-c2cc(C(=O)Nc3cccnc3)c3ccccc3n2)cc1OC	-25	-45	-2	-15	45
COc1ccc(-c2c(-c3cc(OC)cc(OC)c3)n(C)c3ccc(-c4ccc(N(C)C)nc4)cc23)cc1	-6	-83	0	-9	83*
